The source of these data is ChEMBL document CHEMBL4190288, “Bioactive Azaphilone Derivatives from the Fungus Talaromyces aculeatus” (J Nat Prod, 2017).

Usually MIC stands for the lowest concentration that inhibits growth of the organism. By IC50 is commonly meant the concentration needed to halve the response being measured.

In one experiment the test system is HeLa. As to the kind of experiment: Cytotoxicity against human HeLa cells by SRB assay. It is filed as functional, cell-based. The gist of the method:
(§1)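 Cytotoxicity tested on human HL-60, HeLa, A549 and K562 cell lines by a previously referenced method. Adriamycin was the positive control.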

The next experiment concerns Vibrio anguillarum. As to the kind of experiment: Antibacterial activity against Vibrio anguillarum after 18 hrs by broth dilution method. It is filed as functional. Summed up: (§2)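 Conventional broth dilution MIC assay run on a panel of Gram-positive strains (Micrococcus lysodeikticus, Bacillus cereus, Bacillus megaterium) and Gram-negative strains (Proteus vulgaris, Vibrio anguillarum, Vibrio parahaemolyticus). Ciprofloxacin served as the positive control.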

A further experiment concerns HL-60. As to the kind of experiment: Cytotoxicity against human HL60 cells by MTT assay. It is filed as functional, cell-based. The gist of the method: as §1
The target in a further experiment is Alpha glucosidase (Homo sapiens, UniProt O43451+P10253+P14410+Q2M2H8). As to the kind of experiment: Inhibition of alpha-glucosidase (unknown origin) using p-nitrophenyl glycoside as substrate treated 20 mins post substrate addition measured for 1 min by spectrophotometric analysis. It is filed as protein assay. Summed up: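 In vitro α-glucosidase inhibition measured by a previously referenced procedure.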

The next experiment has as its system A549. As to the kind of experiment: Cytotoxicity against human A549 cells by SRB assay. It is filed as functional, cell-based. The gist of the method:
as §1

A further experiment has as its system K562. As to the kind of experiment: Cytotoxicity against human K562 cells by MTT assay. Format: functional, cell-based. Summed up: as §1
On the technique in general: Tetrazolium dyes change colour on reduction, which living cells bring about.

A further experiment relates to Proteus vulgaris. As to the kind of experiment: Antibacterial activity against Proteus vulgaris after 18 hrs by broth dilution method. On the technique in general: In broth dilution the organism is exposed to a series of concentrations in liquid medium.
For the next experiment, the system named is Micrococcus luteus. As to the kind of experiment: Antibacterial activity against Micrococcus lysodeikticus after 18 hrs by broth dilution method.
In the next experiment the test system is Bacillus cereus. As to the kind of experiment: Antibacterial activity against Bacillus cereus after 18 hrs by broth dilution method.
Another experiment concerns Vibrio parahaemolyticus. As to the kind of experiment: Antibacterial activity against Vibrio parahaemolyticus after 18 hrs by broth dilution method. Format: functional. Summed up: as §2
A further experiment deals with Priestia megaterium. As to the kind of experiment: Antibacterial activity against Bacillus megaterium after 18 hrs by broth dilution method.

Converted amounts (≈) assume the structure as drawn. The source made the active and inactive calls. No cut-off for these calls is given here.

For `COC(=O)C1=CC2=CC(=O)[C@@](C)(O)[C@@H](OC(=O)c3c(C)cc(O)cc3O)[C@@H]2CO1`, the result with HeLa, with HL-60, in the experiment on A549 and with K562 was inactive. In the experiment with Vibrio anguillarum, the minimum inhibitory concentration (MIC) is > 8.28 µg/mL. In addition, on Alpha glucosidase, the IC50 is > 200 µM.

For the compound `COC(=O)CCC1=CC2=CC(=O)[C@@](C)(O)[C@@H](OC(=O)c3c(C)cc(O)cc3O)[C@@H]2CO1`, the result with HeLa, in the experiment with HL-60, in the experiment on A549 and with K562 was inactive. Further, the MIC against Vibrio anguillarum was > 8.28 µg/mL. Also, the IC50 on Alpha glucosidase was > 200 µM.

Take `Cc1cc(O)cc(O)c1C(=O)O[C@]1(C)C(=O)C=C2C=C(/C=C/CO)OC=C2C1=O`: the result in the experiment with HeLa, with HL-60, with A549 and with K562 was inactive. The IC50 on Alpha glucosidase was > 200 µM.

With `O=C(O)c1cn(C2CC2)c2cc(N3CCNCC3)c(F)cc2c1=O` [CIPROFLOXACIN], the MIC with Proteus vulgaris is 0.199 µg/mL (≈ 0.601 µM); in the experiment on Micrococcus luteus it was 0.099 µg/mL (≈ 0.299 µM); against Bacillus cereus, 0.43 µg/mL (≈ 1.3 µM); in the experiment with Vibrio parahaemolyticus, 0.43 µg/mL (≈ 1.3 µM); in the experiment with Vibrio anguillarum, 0.199 to 0.52 µg/mL (≈ 0.601 to 1.57 µM); in the experiment with Priestia megaterium it was 1.66 µg/mL (≈ 4.99 µM).

For `Cc1cc(O)cc(O)c1C(=O)O[C@H]1[C@@H]2COC(/C=C/[C@H](C)O)=CC2=CC(=O)[C@@]1(C)O`, the result in the experiment on HeLa, in the experiment with HL-60, with A549 and with K562 was inactive. Besides, in the experiment on Vibrio anguillarum, the minimum inhibitory concentration (MIC) was > 8.28 µg/mL. Also, on Alpha glucosidase, the IC50 is 78.6 µM.

Regarding `C/C=C/C1=CC2=CC(=O)[C@@](C)(OC(=O)c3c(C)cc(O)cc3O)C(=O)C2=CO1`, the result in the experiment with HeLa, in the experiment on HL-60, in the experiment with A549 and with K562 was inactive. The minimum inhibitory concentration (MIC) against Vibrio anguillarum amounted to 0.26 µg/mL (≈ 0.68 µM). In addition, at Alpha glucosidase, the 50% inhibitory concentration (IC50) was > 200 µM.

`Cc1cc(O)cc(O)c1C(=O)O[C@H]1C2=COC(/C=C/CO)=CC2=CC(=O)[C@@]1(C)O`: the outcome with HeLa, in the experiment on HL-60, in the experiment on A549 and in the experiment with K562 was inactive. Besides, in the experiment on Vibrio anguillarum, the MIC is > 8.28 µg/mL. The IC50 against Alpha glucosidase was > 200 µM.

`COC(OC)C1=CC2=CC(=O)[C@@](C)(O)[C@@H](OC(=O)c3c(C)cc(O)cc3O)[C@@H]2CO1`: the result in the experiment on HeLa, in the experiment with HL-60, with A549 and with K562 was inactive. Moreover, the MIC in the experiment with Vibrio anguillarum was > 8.28 µg/mL. Moreover, at Alpha glucosidase, the IC50 was > 200 µM.

With `Cc1cc(O)cc(O)c1C(=O)O[C@H]1[C@@H]2COC(/C=C/C=O)=CC2=CC(=O)[C@@]1(C)O`, the result in the experiment with HeLa, in the experiment with HL-60, in the experiment on A549 and with K562 was inactive. The compound further returned an MIC with Vibrio anguillarum of 0.26 µg/mL (≈ 0.649 µM). For the same compound, the IC50 at Alpha glucosidase was 22.9 µM.

With `C/C=C/C1=CC2=CC(=O)[C@@](C)(O)[C@@H](OC(=O)c3c(C)cc(O)cc3O)[C@@H]2CO1`, the outcome with HeLa, with HL-60, in the experiment on A549 and with K562 was inactive. Further, in the experiment on Vibrio anguillarum, the MIC is > 8.28 µg/mL. Besides, at Alpha glucosidase, the IC50 was > 200 µM.

Take `Cc1cc(O)cc(O)c1C(=O)O[C@H]1[C@@H]2COC(/C=C/C(=O)O)=CC2=CC(=O)[C@@]1(C)O`: the outcome in the experiment with HeLa, with HL-60, in the experiment with A549 and in the experiment on K562 was inactive. In addition, in the experiment on Vibrio anguillarum, the minimum inhibitory concentration (MIC) was > 8.28 µg/mL. The IC50 at Alpha glucosidase is > 200 µM.

`Cc1cc(O)cc(O)c1C(=O)O[C@H]1[C@@H]2COC(/C=C/CO)=CC2=CC(=O)[C@@]1(C)O` [PINOPHILIN B]: the outcome in the experiment on HeLa, in the experiment with HL-60, in the experiment with A549 and in the experiment with K562 was inactive. Moreover, the MIC in the experiment with Vibrio anguillarum was > 8.28 µg/mL. Also, the IC50 on Alpha glucosidase was > 200 µM.
